Results published in ChEMBL document CHEMBL1152557, “Solution-phase parallel synthesis of substituted chalcones and their antiparasitary activity against Giardia lamblia” (Bioorg Med Chem, 2009).
≈ marks a conversion by molar mass, not a printed value. Calls of active or inactive are those of the source. The calls are words filed in the database; no cut-off is given here.

Assays:
Type in all cases: functional, organism-based
Staphylococcus aureus = experiment: Antimicrobial activity against Staphylococcus aureus ATCC 29213 up to 100 ug/mL by broth microdilution assay
Escherichia coli = experiment: Antimicrobial activity against Escherichia coli ATCC 25922 up to 100 ug/mL by broth microdilution assay
Giardia intestinalis [1] = experiment: Antigiardial activity against Giardia lamblia WB (ATCC 30957) trophozoites assessed as mild activity after 24 hrs by trypan blue assay; conditions: Giardia duodenalis
Method in brief: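 Mid-log trophozoites chilled on ice 20 min, resuspended and counted by hemocytometer; 1.5 × 10⁵ cells per well, final volume 1.5 mL, incubated 24 h at 37 °C with compound (DMSO stock diluted in medium, DMSO ≤5% v/v) at 100 µg/mL. Plates re-chilled on ice 20 min before counting. Mortality from trypan blue staining plus loss of motility. Controls: metronidazole 1–5 µg/mL, DMSO vehicle.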

Enterococcus faecalis = experiment: Antimicrobial activity against Enterococcus faecalis ATCC 29212 up to 100 ug/mL by broth microdilution assay
Pseudomonas aeruginosa = experiment: Antimicrobial activity against Pseudomonas aeruginosa ATCC 27853 up to 100 ug/mL by broth microdilution assay
Giardia intestinalis [2] = experiment: Antigiardial activity against Giardia lamblia WB (ATCC 30957) trophozoites after 24 hrs by trypan blue assay; conditions: Giardia duodenalis; for LC50: read-out: LD50 (the source's name)
Method in brief: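 Mid-log trophozoites, ice-chilled 20 min and counted by hemocytometer, 1.5 × 10⁵ cells per well in 1.5 mL final volume, incubated 24 h at 37 °C with compounds (DMSO stock diluted in medium, DMSO ≤5% v/v) at 100 µg/mL, then 1–100 µg/mL for selected ones. Metronidazole 1–5 µg/mL and DMSO controls. Plates ice-chilled 20 min, cells resuspended, counted. Mortality by trypan blue staining and absence of motility. IC50 and LD50 by probit analysis.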

| Compound | Activity (Staphylococcus aureus) | Activity (Escherichia coli) | Activity (Giardia intestinalis [1]) | Activity (Enterococcus faecalis) | Activity (Pseudomonas aeruginosa) | IC50 (Giardia intestinalis [2]) [µg/mL] | LC50 (Giardia intestinalis [2]) [µg/mL] |
| --- | --- | --- | --- | --- | --- | --- | --- |
| COc1ccc(/C=C/C(=O)c2ccccc2)cc1 | inactive | inactive | Active | inactive | inactive |  |  |
| COc1ccc(C(=O)/C=C/c2ccc(OC)cc2OC)cc1 | inactive | inactive | Active | inactive | inactive |  |  |
| COc1ccc(C(=O)/C=C/c2ccccc2F)cc1 | inactive | inactive |  | inactive | inactive | 12.7 (≈ 49.6 µM) | 1.99 (≈ 7.77 µM) |
| COc1ccc(C(=O)/C=C/c2ccc(Cl)cc2)cc1 | inactive | inactive |  | inactive | inactive | 15 (≈ 55.1 µM) | 7.52 (≈ 27.6 µM) |
| Cc1ccc(/C=C/C(=O)c2ccc(F)cc2)cc1 | inactive | inactive |  | inactive | inactive | 15.3 (≈ 63.7 µM) | 9.67 (≈ 40.2 µM) |
| COc1ccc(/C=C/C(=O)c2ccc(Cl)cc2)cc1 | inactive | inactive | Active | inactive | inactive |  |  |
| Cc1ccc(/C=C/C(=O)c2ccccc2)cc1 | inactive | inactive | Active | inactive | inactive |  |  |
| Cc1ncc([N+](=O)[O-])n1CCO [METRONIDAZOLE] |  |  |  |  |  | 2.88 (≈ 16.8 µM) | 1.63 (≈ 9.52 µM) |
| COc1ccc(/C=C/C(=O)c2ccc(OC)cc2)cc1 | inactive | inactive | Active | inactive | inactive |  |  |
| COc1ccc(C(=O)/C=C/c2ccccc2)cc1 | inactive | inactive | Active | inactive | inactive |  |  |
